Measurements taken from ChEMBL document CHEMBL1134494, “2-Amino-6-arylsulfonylbenzonitriles as non-nucleoside reverse transcriptase inhibitors of HIV-1” (J Med Chem, 2001).

Key:
HeLa [1] = assay: Antiviral activity against K103N/V108I mutant virus in the HeLa MAGI assay.; format: functional, cell-based, Homo sapiens
Procedure, shortened: (§1)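 Isogenic recombinant HIV-1 strains carrying the listed RT mutations were tested against the test compounds in HeLa MAGI indicator cells. Beta-galactosidase was quantified by activation of a chemiluminescent substrate 3 days after infection. IC50 was the concentration inhibiting 50% of the HIV-1-induced beta-galactosidase signal relative to untreated controls. It was determined for each recombinant virus.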

HeLa [2] = assay: Antiviral activity against K103N/Y181C mutant virus in the HeLa MAGI assay.; format: functional, cell-based, Homo sapiens; procedure, shortened: as §1
HeLa [3] = assay: Antiviral activity against P236L mutant virus in the HeLa MAGI assay.; format: functional, cell-based, Homo sapiens; procedure, shortened: as §1
HeLa [4] = assay: Antiviral activity against V106A/Y181C mutant virus in the HeLa MAGI assay.; format: functional, cell-based, Homo sapiens; procedure, shortened: as §1
HeLa [5] = assay: Antiviral activity against V108I mutant virus in the HeLa MAGI assay.; format: functional, cell-based, Homo sapiens; procedure, shortened: as §1
HeLa [6] = assay: Antiviral activity against V108I/Y181C mutant virus in the HeLa MAGI assay.; format: functional, cell-based, Homo sapiens; procedure, shortened: as §1
HeLa [7] = assay: Antiviral activity against Y181C mutant virus in the HeLa MAGI assay.; format: functional, cell-based, Homo sapiens; procedure, shortened: as §1
HeLa [8] = assay: Antiviral activity against Y188C mutant virus in the HeLa MAGI assay.; format: functional, cell-based, Homo sapiens; procedure, shortened: as §1
HeLa [9] = assay: Antiviral activity against wild-type HIV-1 in the HeLa MAGI assay.; format: functional, cell-based; settings: Homo sapiens
Procedure, shortened: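 HeLa MAGI cells were infected with isogenic recombinant HIV-1. After 3 days, β-galactosidase was quantified by chemiluminescent substrate activation. IC50 is the concentration inhibiting 50% of the HIV-1-induced β-galactosidase signal relative to untreated controls.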

HeLa [10] = assay: Antiviral activity against E138K mutant virus in the HeLa MAGI assay.; format: functional, cell-based, Homo sapiens; procedure, shortened: as §1
HeLa [11] = assay: Antiviral activity against G190A mutant virus in the HeLa MAGI assay.; format: functional, cell-based, Homo sapiens; procedure, shortened: as §1
HeLa [12] = assay: Antiviral activity against K103N mutant virus in the HeLa MAGI assay.; format: functional, cell-based, Homo sapiens; procedure, shortened: as §1
HeLa [13] = assay: Antiviral activity against K103N/L100I mutant virus in the HeLa MAGI assay.; format: functional, cell-based, Homo sapiens; procedure, shortened: as §1
HeLa [14] = assay: Antiviral activity against K103N/P225H mutant virus in the HeLa MAGI assay.; format: functional, cell-based, Homo sapiens; procedure, shortened: as §1
HeLa [15] = assay: Antiviral activity against V106A mutant virus in the HeLa MAGI assay.; format: functional, cell-based, Homo sapiens; procedure, shortened: as §1
MT4 [16] = assay: Antiviral activity against HIV-1 infected MT-4 cells; no significant activity uM; format: functional, cell-based; settings: Homo sapiens
Procedure, shortened: (§2)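 HTLV-1-transformed MT4 cells were infected with HIV-1 strain 3B at 100× the amount giving a 50% drop in cell growth. They were cultured 5 days with a range of compound concentrations. IC50 is the concentration restoring 50% of infected-cell growth (cytopathic effect) relative to uninfected MT4 controls.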

[17] = target: Human immunodeficiency virus type 1 reverse transcriptase (Human immunodeficiency virus 1, UniProt Q72547); assay: Inhibitory activity against HIV-1 reverse transcriptase
Procedure, shortened: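 Recombinant HIV RT at 1 nM was combined with 40 nM Eu-chelate-labeled biotinylated DNA primer/RNA template and 100 nM Cy5-dUTP. Reactions were started with enzyme.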

[18] = test system: Human immunodeficiency virus 1; assay: Antiviral activity against HIV-1 infected human MT-4 cells.; format: functional, organism-based; settings: Human immunodeficiency virus 1, MT4; procedure, shortened: as §2
MT4 [19] = assay: Cell culture cytotoxicity against MT-4 cells.; format: functional, cell-based; settings: Homo sapiens
Procedure, shortened: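 MT4 cells were exposed to compound in parallel with the 5-day HIV-1 strain 3B cytopathic-effect assay. Compound-induced cytotoxicity is reported as the cell culture cytotoxicity IC50 (CCIC50).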

[20] = target: Human immunodeficiency virus type 1 reverse transcriptase (Human immunodeficiency virus 1) (UniProt Q72547); assay: Inhibitory activity against HIV-1 reverse transcriptase; no significant activity uM
Procedure, shortened: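 Recombinant HIV RT at 1 nM was added to start 50 µL reactions. Cy5-dUMP incorporation was followed for 30 min by time-resolved energy transfer (excitation 340 nm, emission 665 nm).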

MT4 [21] = assay: Antiviral activity against HIV-1 infected MT-4 cells; No significant activity uM; format: functional, cell-based; settings: Homo sapiens; procedure, shortened: as §2
MT4 [22] = assay: Antiviral activity against HIV-1 infected MT-4 cells at a dose of 5 uM; format: functional; settings: Homo sapiens

Structure (SMILES) | IC50 (HeLa [1]) | IC50 (HeLa [2]) | IC50 (HeLa [3]) | IC50 (HeLa [4]) | IC50 (HeLa [5]) | IC50 (HeLa [6]) | IC50 (HeLa [7]) | IC50 (HeLa [8]) | IC50 (HeLa [9]) | IC50 (HeLa [10]) | IC50 (HeLa [11]) | IC50 (HeLa [12]) | IC50 (HeLa [13]) | IC50 (HeLa [14]) | IC50 (HeLa [15]) | IC50 [17] | IC50 [18] | IC50 (MT4 [19]) | other results
Cc1ccnc2c1NC(=O)c1cccnc1N2C1CC1 [NEVIRAPINE] | 21000 nM | > 50000 nM | 56 nM | > 10000 nM | 340 nM | > 10000 nM | > 10000 nM | 2200 nM | 89 nM | 72 nM | > 10000 nM | 7100 nM | 10000 nM | 10000 nM | ~10000 nM | – | – | – | –
COc1ccc(Sc2cccc(N)c2C#N)cc1 | – | – | – | – | – | – | – | – | – | – | – | – | – | – | – | > 17000 nM | – | – | NS (MT4 [16]): no significant activity
Cc1ccccc1Sc1cccc(N)c1C#N | – | – | – | – | – | – | – | – | – | – | – | – | – | – | – | – | 16000 nM | > 40000 nM | NS [20]: no significant activity
Cc1cc(C)cc(S(=O)(=O)c2cccc(N)c2C#N)c1 | 4800 nM | > 50000 nM | 5 nM | 490 nM | 17 nM | 13000 nM | 14000 nM | 210 nM | 11 nM | 17 nM | 30 nM | 1100 nM | 3000 nM | 3300 nM | 2.4 nM | – | 10 nM | > 200000 nM | –
O=[N+]([O-])c1ccccc1[S+]([O-])c1ccccc1[N+](=O)[O-] | – | – | – | – | – | – | – | – | – | – | – | – | – | – | – | – | – | – | NS (MT4 [21]): No significant activity
N#Cc1c(N)cccc1Sc1cc(Cl)cc(Cl)c1 | – | – | – | – | – | – | – | – | – | – | – | – | – | – | – | 120 nM | – | 3000 nM | inhibition at 5 µM (MT4 [22]): 62%
COc1cc(C(F)(F)F)cc(S(=O)(=O)c2cccc(N)c2C#N)c1 | 10000 nM | > 50000 nM | 7 nM | 2100 nM | 120 nM | 36000 nM | 36000 nM | 400 nM | 63 nM | 80 nM | 660 nM | 10500 nM | 5000 nM | 5500 nM | 13 nM | 40 nM | 90 nM | 164000 nM | –
N#Cc1c(N)cccc1S(=O)(=O)c1cccc2ccccc12 | 3500 nM | > 50000 nM | 2 nM | 230 nM | 30 nM | 66000 nM | 29000 nM | 180 nM | 14 nM | 68 nM | 200 nM | 2300 nM | 1700 nM | 2800 nM | 5.4 nM | 1000 nM | 3320 nM | > 200000 nM | –
O=C1Nc2ccc(Cl)cc2[C@@](C#CC2CC2)(C(F)(F)F)O1 [EFAVIRENZ] | 74 nM | 42 nM | 0.5 nM | 3.3 nM | 1.4 nM | 3.3 nM | 1.8 nM | 1.2 nM | 0.9 nM | 0.8 nM | 6.4 nM | 24 nM | 1600 nM | 130 nM | 1.5 nM | – | – | – | –
N#Cc1c(N)cccc1S(=O)(=O)c1cc(Cl)cc(Cl)c1 | 4000 nM | > 50000 nM | 2.5 nM | 1800 nM | 47 nM | 58000 nM | 50000 nM | 140 nM | 37 nM | 85 nM | 84 nM | 8300 nM | 5500 nM | 3800 nM | 6.2 nM | 30 nM | 70 nM | > 200000 nM | –
COc1cc(C)cc(S(=O)(=O)c2cccc(N)c2C#N)c1 | 16000 nM | > 50000 nM | 8 nM | 420 nM | 29 nM | 14000 nM | 13000 nM | 300 nM | 14 nM | 29 nM | 87 nM | 1800 nM | 19000 nM | 7800 nM | 2.9 nM | 10 nM | 50 nM | 94000 nM | –
Cc1cc(Br)cc(S(=O)(=O)c2cccc(N)c2C#N)c1 | 15000 nM | > 50000 nM | 11 nM | 77 nM | 11 nM | 18000 nM | 10000 nM | 1700 nM | 9 nM | 15 nM | 31 nM | 970 nM | 16000 nM | 13000 nM | 1.5 nM | 3 nM | 20 nM | 133000 nM | –
Cc1cc(Cl)cc(S(=O)(=O)c2cccc(N)c2C#N)c1 | 33000 nM | > 50000 nM | 10 nM | 210 nM | 17 nM | 13000 nM | 14000 nM | 400 nM | 15 nM | 15 nM | 40 nM | 3600 nM | 20000 nM | 19000 nM | 2.8 nM | 5 nM | 30 nM | > 200000 nM | –
